Ki and IC90 data for 29 molecules are collected here from ChEMBL document CHEMBL1129454, “HIV protease inhibitory bis-benzamide cyclic ureas: a quantitative structure-activity relationship analysis” (J Med Chem, 1996).

Assay [1] concerns the target T1, Human immunodeficiency virus type 1 protease (Human immunodeficiency virus 1, UniProt Q72874). In words: Inhibitory activity against HIV-1 protease. Summed up:
(§1)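 Cleavage products were separated by anion-exchange HPLC and the product quantified by fluorescence. Each compound was assayed at least twice and the mean reported; assay SD <±40%.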

In assay [2] the test system is Human immunodeficiency virus 1. The assay is described as follows: The concentration required to inhibit HIV-1 RNA synthesis by 90%. Viral RNA quantified by a sandwich hybridization assay. The class given is functional. Summed up:
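Susceptible T-cell lines grown in individual microtiter wells were infected with HIV. Cell-associated viral RNA was measured by RNA hybridization 3 days after infection. […] Assay SD was <±37%. Cytotoxicity was scored separately by tetrazolium dye metabolism, because RNA assay results are valid only at non-cytotoxic doses.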

Assay [3] addresses T1, Human immunodeficiency virus type 1 protease. The assay is described as follows: Binding affinity for HIV-1 protease. Summed up:
as §1

Structures are written as SMILES.

For the molecule `Cc1cnc(NC(=O)c2cccc(CN3C(=O)N(Cc4cccc(C(=O)Nc5ncc(C)s5)c4)[C@H](Cc4ccccc4)[C@H](O)[C@@H](O)[C@H]3Cc3ccccc3)c2)s1`, affinity in assay [1] was put at a Ki of 0.014 nM. The molecule also returned an IC90 in assay [2] (Human immunodeficiency virus 1) of 17.8 nM.

`N#CCNC(=O)c1cccc(CN2C(=O)N(Cc3cccc(C(=O)NCC#N)c3)[C@H](Cc3ccccc3)[C@H](O)[C@@H](O)[C@H]2Cc2ccccc2)c1`: the Ki in assay [3] and in assay [1] was 0.063 nM throughout. In addition, the 90% effect concentration (IC90) in assay [2] (Human immunodeficiency virus 1) was 596 nM.

For the molecule `CNC(=O)c1cccc(CN2C(=O)N(Cc3cccc(C(=O)NC)c3)[C@H](Cc3ccccc3)[C@H](O)[C@@H](O)[C@H]2Cc2ccccc2)c1` (stereo in doubt; 6), the Ki in assay [3] worked out at 0.06 nM; in assay [1], 0.066 nM. This molecule also displayed an IC90 in assay [2] of 80.5 nM.

As to `O=C(Nc1cccnc1)c1cccc(CN2C(=O)N(Cc3cccc(C(=O)Nc4cccnc4)c3)[C@H](Cc3ccccc3)[C@H](O)[C@@H](O)[C@H]2Cc2ccccc2)c1`, the inhibition constant Ki in assay [3] and in assay [1] was 0.29 nM each time. This molecule also gave an IC90 in assay [2] (Human immunodeficiency virus 1) of 123 nM.

With `CNC(=O)c1cccc(CN2C(=O)N(Cc3cccc(C(=O)NC)c3)[C@H](Cc3ccccc3)[C@H](O)[C@@H](O)[C@H]2Cc2ccccc2)c1` (stereo in doubt; 31), the inhibitory constant (Ki) in assay [1] amounted to 1.9 nM.

As to `Cc1cc(C)nc(NC(=O)c2cccc(CN3C(=O)N(Cc4cccc(C(=O)Nc5cc(C)cc(C)n5)c4)[C@H](Cc4ccccc4)[C@H](O)[C@@H](O)[C@H]3Cc3ccccc3)c2)c1`, the Ki in assay [3] worked out at 0.02 nM; in assay [1] it was 0.016 nM. The 90% effect concentration (IC90) in assay [2] (Human immunodeficiency virus 1) turned out to be 6.6 nM.

As to `O=C(Nc1ncc(Cl)cc1Cl)c1cccc(CN2C(=O)N(Cc3cccc(C(=O)Nc4ncc(Cl)cc4Cl)c3)[C@H](Cc3ccccc3)[C@H](O)[C@@H](O)[C@H]2Cc2ccccc2)c1`, the inhibitory constant (Ki) in assay [3] was determined as 0.24 nM; in assay [1], 0.245 nM. In assay [2] (Human immunodeficiency virus 1), this molecule registered an IC90 of 43 nM.

As for `O=C(Nc1ncccn1)c1cccc(CN2C(=O)N(Cc3cccc(C(=O)Nc4ncccn4)c3)[C@H](Cc3ccccc3)[C@H](O)[C@@H](O)[C@H]2Cc2ccccc2)c1`, the figures for the Ki in assay [3] and in assay [1] were 0.15 nM and 0.152 nM, respectively. Also, it took 220 nM to reach the 90% level in assay [2] (Human immunodeficiency virus 1) (IC90).

Take `Cc1ccnc(NC(=O)c2cccc(CN3C(=O)N(Cc4cccc(C(=O)Nc5cc(C)ccn5)c4)[C@H](Cc4ccccc4)[C@H](O)[C@@H](O)[C@H]3Cc3ccccc3)c2)c1`: the inhibition constant (Ki) was determined as 0.03 nM in assay [3] and 0.027 nM in assay [1]. Also, it took 7.7 nM to reach the 90% level in assay [2] (Human immunodeficiency virus 1) (IC90).

Regarding `CCNC(=O)c1cccc(CN2C(=O)N(Cc3cccc(C(=O)NCC)c3)[C@H](Cc3ccccc3)[C@H](O)[C@@H](O)[C@H]2Cc2ccccc2)c1`, the inhibition constant (Ki) in assay [3] and in assay [1] was 0.21 nM throughout. The IC90 in assay [2] (Human immunodeficiency virus 1) came out at 139 nM.

In the case of `O=C(Nc1nc2ccccc2[nH]1)c1cccc(CN2C(=O)N(Cc3cccc(C(=O)Nc4nc5ccccc5[nH]4)c3)[C@H](Cc3ccccc3)[C@H](O)[C@@H](O)[C@H]2Cc2ccccc2)c1`, the 90% effect level in assay [2] (Human immunodeficiency virus 1) (IC90) was put at 3.9 nM.

Regarding `O=C(Nc1ccc(C(F)(F)F)cn1)c1cccc(CN2C(=O)N(Cc3cccc(C(=O)Nc4ccc(C(F)(F)F)cn4)c3)[C@H](Cc3ccccc3)[C@H](O)[C@@H](O)[C@H]2Cc2ccccc2)c1`, the results for the Ki in assay [3] and in assay [1] were 0.09 nM and 0.085 nM, respectively. The same molecule returned a 90% effect concentration (IC90) in assay [2] (Human immunodeficiency virus 1) of 63.4 nM.

As to `CC(C)CN(C[C@@H](O)[C@H](Cc1ccccc1)NC(=O)O[C@H]1CCOC1)S(=O)(=O)c1ccc(N)cc1`, in assay [2] (Human immunodeficiency virus 1), the IC90 was 46 nM. This lies in the double-digit nanomolar range.

On to `CCCNC(=O)c1cccc(CN2C(=O)N(Cc3cccc(C(=O)NCCC)c3)[C@H](Cc3ccccc3)[C@H](O)[C@@H](O)[C@H]2Cc2ccccc2)c1`, for which the figures for the Ki in assay [3] and in assay [1] were 0.28 nM and 0.359 nM, respectively. In assay [2] (Human immunodeficiency virus 1), this molecule had an IC90 of 259 nM.

Take `O=C(NO)c1cccc(CN2C(=O)N(Cc3cccc(C(=O)NO)c3)[C@H](Cc3ccccc3)[C@H](O)[C@@H](O)[C@H]2Cc2ccccc2)c1`: the Ki in assay [3] and in assay [1] was 0.02 nM each time. The molecule also returned a concentration for an effect of 90% (IC90) in assay [2] (Human immunodeficiency virus 1) of 448 nM.

With `O=C(Nc1cnccn1)c1cccc(CN2C(=O)N(Cc3cccc(C(=O)Nc4cnccn4)c3)[C@H](Cc3ccccc3)[C@H](O)[C@@H](O)[C@H]2Cc2ccccc2)c1`, the results for the Ki in assay [3] and in assay [1] were 0.02 nM and 0.018 nM, respectively. Besides, in assay [2] (Human immunodeficiency virus 1), the 90% effect level (IC90) was put at 3.5 nM.

Take `O=C(Nc1ccccn1)c1cccc(CN2C(=O)N(Cc3cccc(C(=O)Nc4ccccn4)c3)[C@H](Cc3ccccc3)[C@H](O)[C@@H](O)[C@H]2Cc2ccccc2)c1`: the Ki in assay [3] is 0.01 nM; in assay [1], 0.043 nM. The IC90 in assay [2] (Human immunodeficiency virus 1) amounted to 2.8 nM.

For `CONC(=O)c1cccc(CN2C(=O)N(Cc3cccc(C(=O)NOC)c3)[C@H](Cc3ccccc3)[C@H](O)[C@@H](O)[C@H]2Cc2ccccc2)c1`, the Ki is 0.08 nM in assay [3] and 0.045 nM in assay [1]. Further, the concentration for an effect of 90% (IC90) in assay [2] (Human immunodeficiency virus 1) worked out at 214 nM.

In turn, `O=C(Nc1nncs1)c1cccc(CN2C(=O)N(Cc3cccc(C(=O)Nc4nncs4)c3)[C@H](Cc3ccccc3)[C@H](O)[C@@H](O)[C@H]2Cc2ccccc2)c1` came in with a Ki in assay [1] of 0.11 nM. The same molecule displayed an IC90 in assay [2] (Human immunodeficiency virus 1) of 51.3 nM.

Turning to `NNC(=O)c1cccc(CN2C(=O)N(Cc3cccc(C(=O)NN)c3)[C@H](Cc3ccccc3)[C@H](O)[C@@H](O)[C@H]2Cc2ccccc2)c1`, the Ki in assay [3] and in assay [1] was 0.018 nM each time. Further, the IC90 in assay [2] (Human immunodeficiency virus 1) is 884 nM.

`CC(C)(C)NC(=O)[C@@H]1CN(Cc2cccnc2)CCN1C[C@@H](O)C[C@@H](Cc1ccccc1)C(=O)NC1c2ccccc2C[C@H]1O` (single isomer, unassigned) showed an IC90 in assay [2] (Human immunodeficiency virus 1) of 50 nM.

On to `Cc1csc(NC(=O)c2cccc(CN3C(=O)N(Cc4cccc(C(=O)Nc5nc(C)cs5)c4)[C@H](Cc4ccccc4)[C@H](O)[C@@H](O)[C@H]3Cc3ccccc3)c2)n1`, for which the Ki in assay [1] amounted to 0.025 nM. The IC90 in assay [2] (Human immunodeficiency virus 1) was 4.1 nM.

On to `CC(C)(C)NC(=O)[C@@H]1C[C@@H]2CCCC[C@@H]2CN1C[C@@H](O)[C@H](Cc1ccccc1)NC(=O)[C@H](CC(N)=O)NC(=O)c1ccc2ccccc2n1`, for which the IC90 in assay [2] (Human immunodeficiency virus 1) came out at 10.4 nM.

In assay [1], `O=C(Nc1nnc(C(F)(F)F)s1)c1cccc(CN2C(=O)N(Cc3cccc(C(=O)Nc4nnc(C(F)(F)F)s4)c3)[C@H](Cc3ccccc3)[C@H](O)[C@@H](O)[C@H]2Cc2ccccc2)c1` came in with an inhibitory constant (Ki) of 0.18 nM. It took 74.8 nM to reach the 90% level in assay [2] (Human immunodeficiency virus 1) (IC90).

In assay [2] (Human immunodeficiency virus 1), `CC(C)c1nc(CN(C)C(=O)N[C@H](C(=O)N[C@@H](Cc2ccccc2)C[C@H](O)[C@H](Cc2ccccc2)NC(=O)OCc2cncs2)C(C)C)cs1` [RITONAVIR] came in with a 90% effect concentration (IC90) of 76 nM. In other words, the double-digit nanomolar range.

Take `O=C(Nc1nccs1)c1cccc(CN2C(=O)N(Cc3cccc(C(=O)Nc4nccs4)c3)[C@H](Cc3ccccc3)[C@H](O)[C@@H](O)[C@H]2Cc2ccccc2)c1`: the 90% effect level in assay [2] (Human immunodeficiency virus 1) (IC90) was put at 1.7 nM. This IC90 lies about 45-fold lower than the previous one.

`Cc1coc(NC(=O)c2cccc(CN3C(=O)N(Cc4cccc(C(=O)Nc5nc(C)co5)c4)[C@H](Cc4ccccc4)[C@H](O)[C@@H](O)[C@H]3Cc3ccccc3)c2)n1` showed an inhibition constant (Ki) in assay [1] of 0.064 nM. In addition, the IC90 in assay [2] (Human immunodeficiency virus 1) was 59.6 nM.

Regarding `O=C(Nc1ncc[nH]1)c1cccc(CN2C(=O)N(Cc3cccc(C(=O)Nc4ncc[nH]4)c3)[C@H](Cc3ccccc3)[C@H](O)[C@@H](O)[C@H]2Cc2ccccc2)c1`, the affinity in assay [1], expressed as Ki, was 0.014 nM. Besides, the 90% effect concentration (IC90) in assay [2] (Human immunodeficiency virus 1) came out at 45.5 nM.

Consider `O=C1N(Cc2ccc(CO)cc2)[C@H](Cc2ccccc2)[C@H](O)[C@@H](O)[C@@H](Cc2ccccc2)N1Cc1ccc(CO)cc1` [DMP-323], for which the 90% effect level in assay [2] (Human immunodeficiency virus 1) (IC90) was put at 115 nM.

The Ki is a measure of affinity in units of concentration, obtained from inhibition or displacement. Lower therefore signals a stronger hold on the target. The IC90 is the concentration at which the effect reaches the 90% level. High values mean a need for much substance, low ones an effect from little substance.
